pKi: −log10 of the molar value. Activity calls are given as the source filed them. The rule behind the calls is not given here.
Experiments:
[1] = Displacement of [125I]-IMPY from amyloid beta (1 to 42) fibrils after 2 hrs by gamma-counting analysis
In short: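 Competition binding with aggregated Aβ1-42 fibrils and [125I]IMPY (60000−100000 cpm/100 μL) in 0.05% BSA (1 mL total); inhibitors 10⁻⁴−10^−8.5 M in ethanol. Incubated 37 °C for 2 h, then GF/B vacuum filtration with PBS (0.02 M, pH 7.4) washes and γ counting. Three repeats; IC50 converted to Ki by Cheng−Prusoff.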

[2] = species: Mus musculus; assay: Binding affinity to amyloid beta plaques in transgenic C57BL6 mouse hippocampus expressing APP Swedish mutant/PSEN1 at 370 KBq/100 ul after 1 hr by thioflavinS-staining method; format: tissue-based; conditions: tested as the 18F-labelled form
In short: (§1)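 Paraffin brain sections from 12-month-old Tg mice (C57BL6, APPswe/PSEN1) and age-matched controls, deparaffinized through xylene and graded ethanol, then PBS (0.2 M, pH 7.4) 30 min. Incubated with 18F tracer (370 KBq per 100 μL) 1 h at room temperature, washed in 40% EtOH, rinsed in water, then phosphor plate exposure 2 h. The same sections were afterwards stained with 0.125% thioflavin S in 10% EtOH for 3 min and washed in 40% EtOH.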

[3] = species: Mus musculus; assay: Binding affinity to amyloid beta plaques in transgenic C57BL6 mouse hippocampus expressing APP Swedish mutant/PSEN1 at 370 KBq/100 ul after 1 hr by autoradiographic analysis; format: tissue-based; conditions: tested as the 18F-labelled form; in short: as §1
[4] = molecular target: Amyloid-beta precursor protein (Homo sapiens) (UniProt P05067); assay: Binding affinity to amyloid beta plaques in Alzheimer patient brain at 370 KBq/100 ul after 1 hr by autoradiographic analysis; conditions: tested as the 18F-labelled form
[5] = species: Mus musculus; assay: Binding affinity to amyloid beta plaques in transgenic C57BL6 mouse cortex expressing APP Swedish mutant/PSEN1 at 370 KBq/100 ul after 1 hr by autoradiographic analysis; conditions: tested as the 18F-labelled form; in short: as §1
[6] = species: Mus musculus; assay: Binding affinity to amyloid beta plaques in transgenic C57BL6 mouse cortex expressing APP Swedish mutant/PSEN1 at 370 KBq/100 ul after 1 hr by thioflavinS-staining method; conditions: tested as the 18F-labelled form; in short: as §1

Amyloid-beta precursor protein (Homo sapiens), sequence (P05067 whole entry): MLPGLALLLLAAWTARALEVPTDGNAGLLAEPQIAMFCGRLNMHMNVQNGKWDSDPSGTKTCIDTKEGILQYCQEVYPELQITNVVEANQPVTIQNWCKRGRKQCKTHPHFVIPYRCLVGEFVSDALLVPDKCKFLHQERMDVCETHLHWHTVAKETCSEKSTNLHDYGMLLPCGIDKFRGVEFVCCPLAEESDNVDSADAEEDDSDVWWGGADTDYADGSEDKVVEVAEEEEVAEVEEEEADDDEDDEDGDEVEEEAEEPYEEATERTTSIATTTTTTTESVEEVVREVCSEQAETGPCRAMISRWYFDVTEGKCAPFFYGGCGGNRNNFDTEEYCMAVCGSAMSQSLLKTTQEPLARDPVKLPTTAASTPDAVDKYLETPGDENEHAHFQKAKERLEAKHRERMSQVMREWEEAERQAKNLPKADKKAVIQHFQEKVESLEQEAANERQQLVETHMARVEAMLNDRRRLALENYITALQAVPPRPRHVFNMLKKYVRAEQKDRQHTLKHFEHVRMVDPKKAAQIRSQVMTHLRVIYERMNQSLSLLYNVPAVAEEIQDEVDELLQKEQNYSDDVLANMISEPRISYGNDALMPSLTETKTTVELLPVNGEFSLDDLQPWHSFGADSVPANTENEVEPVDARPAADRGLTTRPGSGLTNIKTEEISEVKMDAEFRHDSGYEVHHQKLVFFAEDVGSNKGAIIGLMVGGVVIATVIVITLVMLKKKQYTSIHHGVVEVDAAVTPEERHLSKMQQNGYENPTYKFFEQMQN

- pKi [1]: 8.00
- Activity [2]: Active
- Activity [3]: Active
- Activity [4]: Active
- Activity [5]: Active
- Activity [6]: Active
SMILES: CNc1ccc(-c2nc3ccc(OCCF)cc3s2)cn1

— ChEMBL document CHEMBL2177098, “Synthesis and evaluation of novel ¹⁸F labeled 2-pyridinylbenzoxazole and 2-pyridinylbenzothiazole derivatives as ligands for positron emission tomography (PET) imaging of β-amyloid plaques” (J Med Chem, 2012)
